PP5 inh = PP5 phosphatase inhibitors, primary screen, biochemical, fluorescence | Serine/threonine-protein phosphatase 5 (Homo sapiens), P53041 | purified PP5c, OMFP substrate fluorescence | inhibition, % at 6.7 µM | actives 0.18% (n = 320,000) | AID 1987, 2009;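 active = inhibition above the campaign's mean inhibition across all tested compounds plus 3 SD, cut at about 9.5% in these data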;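 note: 0% = DMSO only and 100% = 100 µM cantharidin control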
UCH37 inh = inhibitors of human UCH37 deubiquitinase, primary screen, biochemical, Ub-AMC cleavage, fluorescence | Ubiquitin carboxyl-terminal hydrolase isozyme L5 (Homo sapiens), Q9Y5K5 | actives 0.33% (n = 330,000) | purified proteasome/UCH37 | inhibition, % (no concentration beside the values);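 active = mean inhibition over replicate wells above about 20%, limit read from the data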;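 note: 0% = compound-free wells with enzyme and 100% = wells lacking proteasome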
Target sequence (Q9Y5K5 whole entry, looked up): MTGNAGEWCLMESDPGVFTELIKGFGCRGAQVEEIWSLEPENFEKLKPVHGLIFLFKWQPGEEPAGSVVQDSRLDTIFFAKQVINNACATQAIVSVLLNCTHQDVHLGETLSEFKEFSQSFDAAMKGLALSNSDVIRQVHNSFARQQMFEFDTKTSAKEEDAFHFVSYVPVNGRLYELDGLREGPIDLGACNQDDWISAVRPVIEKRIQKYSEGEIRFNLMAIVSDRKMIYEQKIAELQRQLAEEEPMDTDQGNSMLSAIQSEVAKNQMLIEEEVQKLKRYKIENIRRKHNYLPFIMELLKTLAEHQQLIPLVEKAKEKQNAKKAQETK
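Test system – human UCH37 enzyme supplied as purified proteasome complex · Incubation – 30 min preincubation with enzyme, 25 min cleavage at room temperature · Detection – AMC fluorescence from Ub-AMC cleavage, excitation 355 nm, emission 460 nm · Benchmarks – no-proteasome wells (full inhibition) and compound-free wells (no inhibition)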
PP1 counter = PP1-alpha phosphatase inhibitors, primary screen, counter-screen for PP5 inhibitor project, biochemical, fluorescence, OMFP substrate, single point | purified PP1alpha | inhibition, % at 6.7 µM | actives 0.9% (n = 320,000) | AID 2235, 2010;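 active = inhibition above the mean inhibition of all tested compounds plus 3 SD, computed separately for each screening campaign, cut at about 15% in these data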
PREPL inh = PREPL enzyme inhibitors, primary screen, biochemical, fluorescence polarization | Prolyl endopeptidase-like (Homo sapiens), Q4J6C6 | recombinant PREPL, fluorescence polarization activity-based probe | inhibition, % at 5.96 µM | actives 0.68% (n = 320,000) | AID 2751, 2010; in the data active = inhibition above about 43%;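 note: 0% = enzyme with DMSO and 100% = wells lacking enzyme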
UBC13 polyUb = UBC13 polyubiquitin chain formation inhibitors, primary screen, biochemical, TR-FRET, uHTS; Ubiquitin-conjugating enzyme E2 N (Homo sapiens), P61088; inhibition, % at 20 µM; actives 0.47% (n = 330,000); AID 485273, 2010; in the data active = inhibition above about 45%, passing the limit was not always enough; inconclusive = no clear call, values can overlap the other calls
Target sequence (P61088 whole entry, looked up): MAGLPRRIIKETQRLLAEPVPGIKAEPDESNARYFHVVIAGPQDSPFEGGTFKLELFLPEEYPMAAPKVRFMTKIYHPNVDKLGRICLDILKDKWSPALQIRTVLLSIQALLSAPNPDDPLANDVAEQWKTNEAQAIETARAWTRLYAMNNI
CTSL1 counter = Fasciola hepatica cathepsin L1 inhibitors, primary screen, counter-screen for PFM18AAP inhibitor project, biochemical, QFRET, fluorogenic peptide substrate; AID 1906, 2009; actives 0.49% (n = 300,000); recombinant F. hepatica cathepsin L1, Z-Leu-Arg-MCA fluorescence; inhibition, % at 5.96 µM;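 active = inhibition above the mean of all tested compounds plus 3 SD, set per screening campaign, cut at about 17% in these data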;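 note: 0% = plate median of test compound wells and 100% = 1 µM Z-Phe-Ala-diazomethylketone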
Casp3 counter = CASP3 inhibitor validation, counterassay for project on UBE2N polyubiquitination blockers, biochemical, one dose; actives 4% (n = 1,400); Recombinant caspase-3, Caspase-Glo 3/7 luminescence, 60 min; shares compounds with UBC13 polyUb; inhibition, % at 20 µM;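 active = mean inhibition across replicates above about 26%, limit read from the data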;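 note: plate controls were DMSO with caspase-3 for no effect and DMSO wells lacking enzyme for full effect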
UBC13 conf = UBC13 polyubiquitination inhibitors, single-point retest, confirmation, biochemical, TR-FRET, single concentration. shares compounds with UBC13 polyUb. inhibition, % at 10 µM. actives 68% (n = 1,400). AID 488859, 2010; in the data active = inhibition above about 45%; inconclusive = no clear call, values can overlap the other calls
* hit, by the source's call; i = inactive; ? = inconclusive; . = no result shown. In the library only some 2.3% were active in any assay of this set; here they are far more common.

SMILES | PP5 inh | UCH37 inh | PP1 counter | PREPL inh | UBC13 polyUb | CTSL1 counter | Casp3 counter | UBC13 conf
CC(Nc1nc(-c2ccc(F)cc2)cs1)c1nc2cc(Cl)c(N3CCCCC3)cc2n1CCCO (stereo not drawn) | 4.2 | 4.5 | 10.1 | 17.2 | -0.8 | 1.0 | . | .
CCN(CC)c1ccc(C=NN=C(c2ccccc2)c2ccccc2)c(O)c1 | . | 6.7 | . | . | . | . | . | .
COc1cc2c3nnc(-c4ccc(F)cc4)c-3cn(Cc3ccc(C)cc3)c2cc1OC | 2.7 | -21.9 | 5.5 | -42.2 | 48.7* | 2.1 | 2.1 | 16.3
CCN(CC)CCNC(=O)c1cc2c(=O)n(CC)c3ccccc3c2s1 | 1.4 | -264.1 | -3.4 | -14.0 | 57.4* | 2.0 | -0.2 | 61.9*
CC1CCCCN1CCNC(=O)c1ccc2c(=O)n(Cc3ccc(Cl)cc3)c(=S)[nH]c2c1 (stereo not drawn) | -1.6 | 1.2 | 3.1 | -47.4 | 49.2* | -2.9 | -1.2 | 61.3*
COc1cc([N+](=O)[O-])cc(C=NNC(=O)c2cc(-c3ccccc3)nc3ccccc23)c1O | . | -4.9 | . | . | . | . | . | .
COc1ccc(C(=O)c2c3ccc(C(F)(F)F)cc3[n+]([O-])n2CCCC(N)=O)cc1 | 0.0 | 3.3 | -2.4 | 11.5 | -15.2 | -2.2 | . | .
Cc1ccc(-c2cc(-c3ccc4c(c3)OCO4)c(C#N)c(N)n2)o1 | 2.0 | -63.3 | 2.1 | 12.3 | 4.6 | -0.7 | . | .
CCN1CCN(CCCNC(=O)c2ccc3c(c2)NC(=O)/C(=C\c2cccc(C)c2)S3)CC1 | 1.9 | 11.1 | 1.7 | 7.0 | 55.3* | 2.5 | -0.3 | 65.3*
O=C(COc1ccccc1Cl)Nc1cc(NC(=O)COc2ccccc2Cl)cc(C(=O)O)c1 | . | -1.4 | . | . | -14.0 | . | . | .
CCOC(=O)CC(C)=NNC(=O)COc1ccccc1C | . | 7.5 | . | . | . | . | . | .
O=C(Cc1ccccc1)NN=Cc1ccc(S(=O)(=O)O)o1 | . | 2.0 | . | . | . | . | . | .
Cc1ccc(-c2ccc(C=NNC(=O)CN3CCCC3)o2)cc1Cl | . | -2.2 | . | . | . | . | . | .
CC(C)CC(C(=O)NC(C)(C)C)N(Cc1cccs1)C(=O)c1snc(C(N)=O)c1N (stereo not drawn) | -0.9 | -11.4 | -3.1 | 14.1 | 65.0* | -1.6 | -1.9 | 66.9*
CCCCCCNC(=O)N[C@@H](C(=O)NCCC[C@H]1CN2C(=NC[C@@H]2Cc2ccccc2)N1CCc1cccc(OC)c1)C(C)C | 2.0 | -0.3 | 9.6 | 34.2 | 56.6* | -9.7 | 1.5 | 60.7*
CN1CCN(CCCNC(=O)c2ccc(/C=C3\Oc4ccccc4N(Cc4ccccc4F)C3=O)cc2)CC1 | 0.8 | -375.9 | 1.5 | -91.5 | 45.4* | 3.8 | -4.1 | 51.6*
COCCNC(=S)N=Nc1c(O)[nH]c2c(C)cc(C)cc12 | 1.8 | . | 1.3 | 10.1 | 87.2* | 6.0 | -1.6 | 101.6*
COc1ccc(-c2cc(-c3cccs3)nc(OC)c2C#N)cc1OC | 2.6 | -434.8 | -2.9 | 1.6 | 49.8* | 1.9 | -2.3 | 44.5
CCOc1ccc(C=NNC(=O)Nc2ccccc2)cc1 | . | 1.1 | . | . | . | . | . | .
CCCCC(=O)NC(=S)NNC(=O)c1ccc(OC)cc1 | 0.7 | -1.5 | 1.7 | 0.8 | 68.6* | 1.3 | 1.9 | 40.8
CCN(CC)c1ccc(C=NNC(=O)Cc2cccs2)cc1 | . | -177.7 | . | . | . | . | . | .
COc1ccc(C(=O)Oc2ccc(C=NNC(=O)Cc3ccc([N+](=O)[O-])cc3)cc2)cc1 | . | -0.9 | . | . | . | . | . | .
CC(=NNC(=O)c1ccncc1)c1ccccc1 | . | 3.4 | . | . | . | . | . | .
COc1ccc(NC(=O)CSc2nc3c(sc4ccccc43)c(=O)n2CCCN2CCCC2)cc1 | -1.9 | -1.4 | 1.6 | -9.8 | 49.8* | 3.5 | -1.8 | 54.3*
COc1ccc(CNn2c(C)nc3ccccc3c2=O)cc1 | 1.9 | 2.8 | -1.4 | 3.5 | 47.0* | -1.7 | -2.2 | 48.9*
SMILES | PP5 inh | UCH37 inh | PP1 counter | PREPL inh | UBC13 polyUb | CTSL1 counter | Casp3 counter | UBC13 conf
C#CCOCCOCCOCCNc1nc(N2CCN(C(=O)[C@H](CCCN=C(N)N)n3cc(C(N)[C@@H](C)CC)nn3)CC2)nc(N2CCN(C(=O)[C@H](CCCCN)n3cc([C@@H](N)[C@H](C)CC)nn3)CC2)n1 (stereo partly drawn) | . | 1.4 | . | 28.7 | 94.8* | . | 1.4 | 88.4*
COc1cc(C=NNC(=O)c2cccnc2)ccc1OCC(=O)Nc1ccccc1Cl | . | -180.9 | . | . | . | . | . | .
Nc1nonc1-n1nnc(C(=O)NN=Cc2ccncc2)c1CSc1ccc(Cl)cc1 | . | 0.9 | . | . | . | . | . | .
CCN(Cc1ccccc1)S(=O)(=O)c1ccc(C(=O)N(CCCN(C)C)c2nc3cc4c(cc3s2)OCCO4)cc1 | 3.3 | 6.0 | 10.6 | -1.3 | 95.5* | 7.8 | -1.8 | 114.2*
CC(=O)NN=C(C)c1ccc(Br)cc1Br | . | 2.8 | . | . | . | . | . | .
CSc1nccc(Nc2ccccc2)c1C#N | -1.8 | 0.8 | 0.7 | -13.3 | 47.2* | -0.3 | -1.0 | ?
CCN(CC)c1ccc(C=NN2C(=O)c3ccccc3C2=O)cc1 | . | 7.0 | . | . | . | . | . | .
CC(=O)Nc1ccc(NC(=O)c2nc(S(=O)(=O)Cc3ccccc3)ncc2Cl)cc1 | -1.1 | 1.6 | -0.8 | -3.0 | 47.4* | -3.6 | -4.5 | 45.2*
CCc1nnc(NC(=O)c2ccc(S(=O)(=O)N(CCOC)CCOC)cc2)o1 | 1.0 | 5.1 | 3.9 | -0.3 | -10.2 | -1.9 | . | .
CN(C)CCCn1cnc2c(c1=N)C(c1ccccc1)c1ccc3ccccc3c1O2 (stereo not drawn) | 1.9 | 7.0 | -0.3 | 3.6 | 70.9* | -6.2 | 2.0 | 82.1*
COc1cc(C2CC(=O)Oc3c(C(CCN4CCOCC4)c4ccc(N(C)C)cc4)c(OC)cc(OC)c32)cc(OC)c1OC (stereo not drawn) | 2.2 | 0.1 | 2.0 | 37.6 | 14.8 | -2.5 | . | .
COC(=O)c1c(-c2ccc(S(C)(=O)=O)cc2)sc2ccc(OC)cc12 | . | 0.2 | . | 22.8 | 54.5* | . | 10.3 | 41.9
Cn1c(=O)cc(SCC(=O)N2CCN(C3CCCCC3)CC2)c2ccccc21 | -0.8 | 2.3 | -8.5 | 1.8 | 66.2* | 0.7 | -1.9 | ?
Cc1ccc(CS(=O)(=O)c2ncc(Cl)c(C(=O)Nc3nnc(C(C)C)s3)n2)cc1 | 3.1 | . | -0.6 | 2.5 | 50.2* | 1.1 | 0.6 | 63.2*
CCn1c(=O)cc(SCC(=O)N2CCN(Cc3ccc4c(c3)OCO4)CC2)c2ccccc21 | 1.6 | 0.5 | -4.0 | -7.0 | 61.3* | -6.4 | -2.3 | ?

High-throughput results from PubChem.
